Assay [1] has as its system RPE-1 human normal Retina pigmented epithelium cells. Description: MTT anti-proliferative assay, RPE-1. The settings on record: RPE-1, 48 h, read-out: IC50 (μM) ± SD RPE-1. Format: cell-based. Put shortly:
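RPE-1 cells were grown at 37 °C (5% CO₂, humidified) in RPMI-1640 with 10% heat-inactivated FBS and 100 U/mL penicillin/streptomycin. After 24 h, the medium was changed to serum-free, and serial dilutions of test compound in DMSO were added for 48 h. MTT solution (2.5 mg/mL) was then added for 4 h, formazan was dissolved in DMSO, and A590 was read. Triplicates were repeated on three days. % cytotoxicity = (1 − As/Ab) × 100, from which IC50 was derived.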
On the technique in general: Tetrazolium dyes change colour on reduction, which living cells bring about.

Assay [2] concerns MCF-7 breast adenocarcinoma cells. Description: MTT anti-proliferative assay, MCF-7. Format: cell-based. The settings on record: Homo sapiens, MCF7, 48 h, read-out: IC50 (μM) ± SD MCF-7.

Structures are written as SMILES.

For `CSc1nc(Cl)c2c(-c3ccc4ccccc4n3)cc(-c3ccccc3)nc2n1` [Compound 10, 4-chloro-2-(methylthio)-7-phenyl-5-(quinolin-2-yl) pyrido[2,3-d] pyrimidine], the values for the IC50 in assay [1] and in assay [2] were 50.4 ± 1.8 µM and 40.1 ± 2.3 µM, respectively.

For `CS(=O)(=O)CCNCc1ccc(-c2ccc3ncnc(Nc4ccc(OCc5cccc(F)c5)c(Cl)c4)c3c2)o1` [lapatinib, reference compound], the concentration for half-maximal inhibition (IC50) in assay [2] stood at 136 µM.

`c1ccc(-c2cc(-c3ccc4ccccc4n3)c3c(N4CCNCC4)nc(N4CCNCC4)nc3n2)cc1` [Compound 14a, 7-phenyl-2,4-di (piperazin-1-yl)-5-(quinolin-2-yl) pyrido [2,3-d] pyrimidine]: the IC50 in assay [1] worked out at 28.1 ± 1.6 µM; in assay [2], 18.7 ± 1.9 µM.

Turning to `O=c1c2ccccc2nc2n1c1nc(-c3ccccc3)cc(-c3ccc4ccccc4n3)c1c1nc3ccccc3c(=O)n12` [Compound 16, 8-phenyl-6-(quinolin-2-yl)-11H,18H-pyrido [3′,2':5,6] pyrimido [2,1-b:4,3-b'] diquinazoline-11,18-dione], the 50% inhibitory concentration (IC50) in assay [1] was found to be 17.5 ± 1.8 µM; in assay [2], 6.2 ± 1.3 µM.

For `CSc1nc2nc(-c3ccccc3)cc(-c3ccc4ccccc4n3)c2c(=O)[nH]1` [Compound 2, 2-(methylthio)-7-phenyl-5-(quinolin-2-yl) pyrido [2,3-d] pyrimidin-4(3H)-one], the IC50 turned out to be 52.6 ± 1.9 µM in assay [1] and 43.2 ± 2.2 µM in assay [2].

In the case of `O=c1[nH]c(N2CCOCC2)nc2nc(-c3ccccc3)cc(-c3ccc4ccccc4n3)c12` [Compound 7b, 2-morpholino-7-phenyl-5-(quinolin-2-yl) pyrido [2,3-d] pyrimidin-4(3H)-one], the figures for the half-inhibitory concentration (IC50) in assay [1] and in assay [2] were 43.5 ± 1.5 µM and 32.5 ± 1.3 µM, respectively.

In the case of `O=c1[nH]c(N2CCNCC2)nc2nc(-c3ccccc3)cc(-c3ccc4ccccc4n3)c12` [Compound 7a, 7-phenyl-2-(piperazin-1-yl)-5-(quinolin-2-yl) pyrido [2,3-d] pyrimidin-4(3H)-one], the half-maximal inhibitory concentration (IC50) is 42.1 ± 1.9 µM in assay [1] and 31.2 ± 1.8 µM in assay [2].

As to `Clc1ccc(Nc2nc(Nc3ccc(Cl)cc3)c3c(-c4ccc5ccccc5n4)cc(-c4ccccc4)nc3n2)cc1` [Compound 13b, N^2, N^4-bis(4-chlorophenyl)-7-phenyl-5-(quinolin-2-yl) pyrido [2,3-d] pyrimidine-2,4-diamine], the half-maximal inhibitory concentration (IC50) is 32.4 ± 1.7 µM in assay [1] and 21.8 ± 2.2 µM in assay [2].

In the case of `c1ccc(-c2cc(-c3ccc4ccccc4n3)c3c(N4CCOCC4)nc(N4CCOCC4)nc3n2)cc1` [Compound 14b, 4,4'-(7-phenyl-5-(quinolin-2-yl)pyrido [2,3-d]pyrimidine-2,4-diyl) dimorpholine], the concentration for half-maximal inhibition (IC50) turned out to be 29.3 ± 1.1 µM in assay [1] and 19.2 ± 1.5 µM in assay [2].

For the compound `COc1ccc(Nc2nc(Nc3ccc(OC)cc3)c3c(-c4ccc5ccccc5n4)cc(-c4ccccc4)nc3n2)cc1` [Compound 13c, N^2, N^4-bis(4-methoxyphenyl)-7-phenyl-5-(quinolin-2-yl) pyrido [2,3-d] pyrimidine-2,4-diamine], the values for the IC50 in assay [1] and in assay [2] were 33.2 ± 1.4 µM and 22.5 ± 2.3 µM, respectively.

For `O=c1[nH]c(=S)[nH]c2nc(-c3ccccc3)cc(-c3ccc4ccccc4n3)c12` [Compound 1, 7-phenyl-5-(quinolin-2-yl)-2-thioxo-2,3-dihydropyrido[2,3-d] pyrimidin-4(1H)-one], the half-inhibitory concentration (IC50) in assay [1] came to 54.2 ± 2.3 µM; in assay [2] it was 45.5 ± 2.5 µM.

With `CS(=O)(=O)c1nc2nc(-c3ccccc3)cc(-c3ccc4ccccc4n3)c2c(=O)[nH]1` [Compound 6, 2-(methylsulfonyl)-7-phenyl-5-(quinolin-2-yl) pyrido [2,3-d] pyrimidin-4(3H)-one], the concentration for half-maximal inhibition (IC50) in assay [1] was found to be 47.3 ± 1.7 µM; in assay [2] it was 37.8 ± 1.4 µM.

Consider `CNC(=O)c1cc(Oc2ccc(NC(=O)Nc3ccc(Cl)c(C(F)(F)F)c3)cc2)ccn1` [Sorafenib, reference compound], for which, in assay [2], the IC50 was found to be 31 µM.

Take `O=c1c2ccccc2[nH]c2nc3nc(-c4ccccc4)cc(-c4ccc5ccccc5n4)c3c(=O)n12` [Compound 9, 2-phenyl-4-(quinolin-2-yl)-5H-pyrido [2′,3':4,5] pyrimido [2,1-b] quinazoline-5,7(12H)-dione]: the IC50 in assay [1] was 21.2 ± 1.1 µM; in assay [2], 8.1 ± 2.1 µM.

For the compound `O=C(O)c1ccccc1Nc1nc2nc(-c3ccccc3)cc(-c3ccc4ccccc4n3)c2c(=O)[nH]1` [Compound 8, 2-((4-oxo-7-phenyl-5-(quinolin-2-yl)-3,4-dihydropyrido[2,3-d]pyrimidin-2-yl)amino) benzoic acid], the values for the IC50 in assay [1] and in assay [2] were 45.2 ± 1.5 µM and 35.4 ± 1.1 µM, respectively.

As for `O=C(O)c1ccccc1Nc1nc(Nc2ccccc2C(=O)O)c2c(-c3ccc4ccccc4n3)cc(-c3ccccc3)nc2n1` [Compound 15, 2,2'-((7-phenyl-5-(quinolin-2-yl)pyrido [2,3-d]pyrimidine-2,4-diyl)bis(azanediyl)) dibenzoic acid], the half-maximal inhibitory concentration (IC50) in assay [1] was found to be 38.2 ± 1.1 µM; in assay [2], 27.1 ± 1.2 µM.

As to `O=c1c2c(-c3ccc4ccccc4n3)cc(-c3ccccc3)nc2nc2n(-c3ccccc3)nc(-c3ccccc3)n12` [Compound 5a, 1,3,8-triphenyl-6-(quinolin-2-yl) pyrido [2,3-d] [1,2,4] triazolo[4,3-a] pyrimidin-5(1H)-one], the concentration for half-maximal inhibition (IC50) in assay [1] came out at 26.4 ± 1.4 µM; in assay [2] it was 15.1 ± 2.3 µM.

As for `c1ccc(Nc2nc(Nc3ccccc3)c3c(-c4ccc5ccccc5n4)cc(-c4ccccc4)nc3n2)cc1` [Compound 13a, N^2, N^4,7-triphenyl-5-(quinolin-2-yl) pyrido [2,3-d] pyrimidine-2,4-diamine], the figures for the half-maximal inhibitory concentration (IC50) in assay [1] and in assay [2] were 34.7 ± 1.3 µM and 23.9 ± 2.1 µM, respectively.

Regarding `NNc1nc(NN)c2c(-c3ccc4ccccc4n3)cc(-c3ccccc3)nc2n1` [Compound 11, 2,4-dihydrazinyl-7-phenyl-5-(quinolin-2-yl) pyrido [2,3-d] pyrimidine], the IC50 in assay [1] was 40.1 ± 1.6 µM; in assay [2], 29.5 ± 1.5 µM.

Consider `COc1cccc2c1C(=O)c1c(O)c3c(c(O)c1C2=O)C[C@@](O)(C(=O)CO)C[C@@H]3O[C@H]1C[C@H](N)[C@H](O)[C@H](C)O1` [Doxorubicin, reference compound], for which the concentration for half-maximal inhibition (IC50) in assay [1] was determined as 30.1 ± 3.1 µM; in assay [2], 10.5 ± 2.2 µM.

Broadly, the IC50 is the midpoint of a concentration-inhibition curve.

For the origin of these results see publication PMC10925991 (Heliyon, 2024).
